Data reported in ChEMBL document CHEMBL1142970, “Inhibition of secreted phospholipase A2. 4-glycerol derivatives of 4,5-dihydro-3-(4-tetradecyloxybenzyl)-1,2,4-4H-oxadiazol-5-one with broad activities” (J Med Chem, 2007).

Key:
[1] = biological target: Phospholipase A2, major isoenzyme (Sus scrofa, UniProt P00592); test: Inhibition of pig group IB PLA2 by fluorimetric assay
Outline: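 Porcine pancreatic sPLA2, 60 ng per 1 mL, in 50 mM Tris-HCl pH 7.5, 100 mM NaCl, 1 mM EGTA, 0.1% fatty acid-free BSA, 2 µM pyrene substrate β-pyC-10-PG. Inhibitor in ethanol or DMSO added after BSA. Activity as µmol hydrolyzed/min/mg, giving 50%-inhibition concentration.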

[2] = biological target: T1, Phospholipase A2, membrane associated (Homo sapiens, UniProt P14555); test: Inhibition of human group IIA PLA2 by fluorimetric assay
T1 sequence (P14555 whole entry): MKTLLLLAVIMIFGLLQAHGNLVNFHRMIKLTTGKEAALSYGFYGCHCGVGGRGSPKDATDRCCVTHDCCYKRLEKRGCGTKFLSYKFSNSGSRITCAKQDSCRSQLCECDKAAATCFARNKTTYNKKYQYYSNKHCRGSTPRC
Outline: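 Fluorimetric (Radvanyi method): 1 ng synthetic hGIIA sPLA2 in 1 mL of 50 mM Tris-HCl pH 7.5, 100 mM NaCl, 1 mM EGTA, 0.1% fatty acid-free BSA, 2 µM β-pyC-10-PG. Inhibitor added in ethanol or DMSO after BSA. Reaction started with 10 mM CaCl2 (final), fluorescence rise followed 2 min.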

[3] = Lipophilicity, log P of the compound; format: physicochemical; conditions: octanol/water
Outline: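 log P calculated from Rekker's hydrophobic fragmental constants.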

Phospholipase A2 = Phospholipase A2 (Homo sapiens, UniProt P04054); test: Inhibition of human group IB PLA2 in [3H]oleate-labeled Escherichia coli membrane by radiometric assay
Outline: (§1)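 Incubation 30-60 min, time adjusted for linear hydrolysis. Stopped with 0.1 M EDTA pH 8.0/1% BSA, centrifuged 10 000g, supernatant counted. Enzyme-free controls subtracted. IC50 obtained after 10 µM screen.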

[4] = biological target: T1, Phospholipase A2, membrane associated; test: Inhibition of human group IIA PLA2 in [3H]oleate-labeled Escherichia coli membrane by radiometric assay; outline: as §1
Phospholipase A2 group V = biological target: T2, Phospholipase A2 group V (Homo sapiens, UniProt P39877); test: Inhibition of human group V PLA2 in [3H]oleate-labeled Escherichia coli membrane by radiometric assay; outline: as §1
T2 sequence (P39877 whole entry): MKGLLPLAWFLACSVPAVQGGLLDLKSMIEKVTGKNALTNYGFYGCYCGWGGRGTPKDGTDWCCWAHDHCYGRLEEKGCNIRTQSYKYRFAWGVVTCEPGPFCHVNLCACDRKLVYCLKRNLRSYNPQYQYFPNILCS

[5] = biological target: T3, Group 10 secretory phospholipase A2 (Homo sapiens, UniProt O15496); test: Inhibition of human group X PLA2 in [3H]oleate-labeled Escherichia coli membrane by radiometric assay; outline: as §1
T3 sequence (O15496 whole entry): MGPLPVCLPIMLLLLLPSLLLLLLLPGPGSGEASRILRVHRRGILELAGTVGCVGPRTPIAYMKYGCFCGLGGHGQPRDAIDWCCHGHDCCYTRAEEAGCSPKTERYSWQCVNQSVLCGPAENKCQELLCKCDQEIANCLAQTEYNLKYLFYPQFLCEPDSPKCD

Chain of Phospholipase A2 (P04054 whole entry): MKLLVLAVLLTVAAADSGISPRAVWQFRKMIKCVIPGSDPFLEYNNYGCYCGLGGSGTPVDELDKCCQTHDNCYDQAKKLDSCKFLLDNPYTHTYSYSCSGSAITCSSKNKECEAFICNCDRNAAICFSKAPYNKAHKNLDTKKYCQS
Chain of Phospholipase A2, major isoenzyme (P00592 whole entry): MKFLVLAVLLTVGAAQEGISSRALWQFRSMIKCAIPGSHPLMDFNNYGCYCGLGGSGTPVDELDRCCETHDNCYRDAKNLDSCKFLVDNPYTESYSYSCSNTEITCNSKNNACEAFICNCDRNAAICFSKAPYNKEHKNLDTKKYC

SMILES	IC50 [1] [µM]	IC50 [2] [µM]	logP ([3]; read-out: LogP)	logP [3]	IC50 (Phospholipase A2) [µM]	IC50 [4] [nM]	IC50 (Phospholipase A2 group V) [nM]	IC50 [5] [µM]
CCCCCCCCCCCCCCOC(COCCCCC)COc1ccc(-c2noc(=O)[nH]2)cc1 (racemic)	> 100	8.3	8.72					
CCCCCCCCCCCCCCOc1ccc(Cc2noc(=O)[nH]2)cc1	> 100	4	7.08					
CCCCCCCCCCCCCCOC(COc1ccc(Cc2nc(=O)o[nH]2)cc1)COc1ccc(Cc2nc(=O)o[nH]2)cc1	39.9	2.1	7.64					
CCCCCCCCCCCCCCOC(COCC)COc1ccc(-c2noc(=O)[nH]2)cc1 (racemic)	> 40	29.8	7.34					
CCCCCCCCCCCCCCOC(COc1ccc(-c2nc(=O)o[nH]2)cc1)COc1ccc(-c2nc(=O)o[nH]2)cc1	> 100	47.7	7.05					
CCCCCCCOCC(COc1ccc(Cc2noc(=O)[nH]2)cc1)OCCCCCCC (racemic)	> 100	11.6	7.12					
O=c1nc(-c2ccc(OCC(COCCCCc3ccccc3)OCCCCc3ccccc3)cc2)[nH]o1 (racemic)	> 100	76.7	6.51					
CCCCCCCCCCCCCCOC(COCCCCc1ccccc1)COc1ccc(-c2noc(=O)[nH]2)cc1 (racemic)	2.2	0.29		10	15	26000	22000	12
CCCCCCCCCCCCCCOC(COCc1ccc(C#N)cc1)COc1ccc(Cc2nc(=O)o[nH]2)cc1 (racemic)	9.6	1.1	8.94		7.6	7600	1730	5
CCCCCCCCCCCCCCOCC(COc1ccc(-c2noc(=O)[nH]2)cc1)Oc1ccc(-c2noc(=O)[nH]2)cc1 (racemic)	63.6	21	7.05					
CCCCCCCOCC(COc1ccc(-c2noc(=O)[nH]2)cc1)OCCCCCCC (racemic)	> 100	50.9	6.3					
CCCCCOC(COc1ccc(Cc2noc(=O)[nH]2)cc1)COc1ccc(Cc2noc(=O)[nH]2)cc1	> 100	30.5	2.97					
CCCCCCCCCCCCCCOC(COc1ccc(-c2noc(=O)[nH]2)cc1)COC(c1ccccc1)c1ccccc1 (racemic)	5.6	0.28		10.1	18	5000	2000	5.3
Cc1c(C(=O)C(N)=O)c2c(OCC(=O)O)cccc2n1Cc1ccccc1-c1ccccc1					3.3	180	270	4.57
CCCCCCCCCCCCCCOC(COCc1ccccc1)COc1ccc(-c2noc(=O)[nH]2)cc1 (racemic)	> 25	14.8	8.48		> 100	> 100000	> 100000	14
CCCCCCCCCCCCCCOC(COc1ccc(-c2noc(=O)[nH]2)cc1)COC(c1ccccc1)(c1ccccc1)c1ccccc1 (racemic)	> 50	0.9		11.8	5.75	2000	660	1.25
CCCCCCCCCCCCCCO[C@@H](COc1ccc(-c2nc(=O)o[nH]2)cc1)COC(c1ccccc1)(c1ccccc1)c1ccccc1	> 50	0.33		11.8				
CCCCCCCCCOCC(COc1ccc(Cc2noc(=O)[nH]2)cc1)OCCCCCCCCC (racemic)	> 100	2.7		9.18				
CCCCCCCCCCCCCCOC(COCCCCCCCCCC)COc1ccc(-c2nc(=O)o[nH]2)cc1 (stereo not drawn)	> 100	0.28		11.5	10	1000	550	1
CCCCCCCCCCCCCCCCCCOC(COCc1ccc(C#N)cc1)COc1ccc(Cc2noc(=O)[nH]2)cc1 (racemic)	36.6	0.15		11	8.7	1150	1000	0.9
CCCCCCCCCCCCCCOC(COCc1cccc(OC)c1)COc1ccc(-c2nc(=O)o[nH]2)cc1 (racemic)	39	2.2	8.56					
CCCCCCCCCCCCCCOCC(COc1ccc(Cc2nc(=O)o[nH]2)cc1)Oc1ccc(Cc2nc(=O)o[nH]2)cc1 (racemic)	57.8	3.1	7.64					
CCCCCCCCCCCCCCOC(CO)COc1ccc(-c2noc(=O)[nH]2)cc1 (racemic)	> 100	56	6.59					
